Results reported in ChEMBL document CHEMBL1138813, “Synthesis and antiviral activity of 3-formyl- and 3-cyano-2,5,6-trichloroindole nucleoside derivatives” (J Med Chem, 2004).

tested on: HFF; assay: Inhibitory concentration required against human cytomegalovirus (HCMV) expressed in HFF cells was determined by plaque reduction assay; assay type: functional, cell-based; conditions: not given
Method in brief: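 HFF cells in 24-well dishes infected with about 100 pfu/cm² of HCMV Towne strain. After adsorption, compound (10 mg/mL DMSO stock diluted in medium) added to duplicate wells at four to eight concentrations. Incubated 7–10 days at 37 °C, then fixed and crystal violet stained; plaques counted microscopically. % plaque reduction vs drug-free wells; IC50 by log-linear regression. GCV as positive control.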

Compound	IC50 [µM]
NC(=O)N/N=C/c1c(Cl)n(C2O[C@H](CO)[C@@H](O)[C@H]2O)c2cc(Cl)c(Cl)cc12 (some centres not stated)	3
COC(=O)N/N=C/c1c(Cl)n(C2O[C@H](CO)[C@@H](O)[C@H]2O)c2cc(Cl)c(Cl)cc12 (some centres not stated)	1.7
N/C(S)=N/N=C/c1c(Cl)n(C2O[C@H](CO)[C@@H](O)[C@H]2O)c2cc(Cl)c(Cl)cc12 (some centres not stated)	2.2
OC[C@H]1OC(n2c(Cl)c(/C=N/O)c3cc(Cl)c(Cl)cc32)C(O)[C@@H]1O (single isomer, unassigned)	3.9
CO/N=C/c1c(Cl)n(C2O[C@H](CO)[C@@H](O)C2O)c2cc(Cl)c(Cl)cc12 (single isomer, unassigned)	40
N#Cc1c(Cl)n(C2O[C@H](CO)[C@@H](O)C2O)c2cc(Cl)c(Cl)cc12 (single isomer, unassigned)	0.55
O=Cc1c(Cl)n(C2O[C@H](CO)[C@@H](O)C2O)c2cc(Cl)c(Cl)cc12 (single isomer, unassigned)	0.23
NC(=O)c1c(Cl)n(C2O[C@H](CO)[C@@H](O)C2O)c2cc(Cl)c(Cl)cc12 (single isomer, unassigned)	2
N/C(=N\O)c1c(Br)n(C2O[C@H](CO)[C@@H](O)C2O)c2cc(Cl)c(Cl)cc12 (single isomer, unassigned)	0.41
COC(=N)c1c(Cl)n(C2O[C@H](CO)[C@@H](O)C2O)c2cc(Cl)c(Cl)cc12 (single isomer, unassigned)	0.36
N/C(=N\O)c1c(Cl)n(C2O[C@H](CO)[C@@H](O)C2O)c2cc(Cl)c(Cl)cc12 (single isomer, unassigned)	0.3
CC(=O)N/N=C/c1c(Cl)n(C2O[C@H](CO)[C@@H](O)C2O)c2cc(Cl)c(Cl)cc12 (single isomer, unassigned)	1.7
CN(C)/N=C/c1c(Cl)n(C2O[C@H](CO)[C@@H](O)C2O)c2cc(Cl)c(Cl)cc12 (single isomer, unassigned)	0.27

tested on: not listed separately; assay: Inhibitory concentration required against herpes simplex virus type-1 (HSV-1) expressed in BSC-1 cells was determined by ELISA assay; assay type: functional, cell-based, Cercopithecidae; conditions: not given
Method in brief: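 BSC-1 cells, 10 000 per well in MEM(E) plus 10% calf serum, incubated overnight at 37 °C. Drug added in quadruplicate with HSV-1 KOS strain at 100 pfu/well, then 3 days at 37 °C. […] Acyclovir as positive control.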

IC50 [µM]	Compound
> 100	NC(=O)N/N=C/c1c(Cl)n(C2O[C@H](CO)[C@@H](O)[C@H]2O)c2cc(Cl)c(Cl)cc12 (some centres not stated)
30	COC(=O)N/N=C/c1c(Cl)n(C2O[C@H](CO)[C@@H](O)[C@H]2O)c2cc(Cl)c(Cl)cc12 (some centres not stated)
> 100	N/C(S)=N/N=C/c1c(Cl)n(C2O[C@H](CO)[C@@H](O)[C@H]2O)c2cc(Cl)c(Cl)cc12 (some centres not stated)
130	OC[C@H]1O[C@@H](n2c(Br)nc3cc(Cl)c(Cl)cc32)C(O)[C@@H]1O (single isomer, unassigned)
5	OC[C@H]1OC(n2c(Cl)c(/C=N/O)c3cc(Cl)c(Cl)cc32)C(O)[C@@H]1O (single isomer, unassigned)
15	CO/N=C/c1c(Cl)n(C2O[C@H](CO)[C@@H](O)C2O)c2cc(Cl)c(Cl)cc12 (single isomer, unassigned)
15	N#Cc1c(Cl)n(C2O[C@H](CO)[C@@H](O)C2O)c2cc(Cl)c(Cl)cc12 (single isomer, unassigned)
40	NC(=O)c1c(Cl)n(C2O[C@H](CO)[C@@H](O)C2O)c2cc(Cl)c(Cl)cc12 (single isomer, unassigned)
> 100	N/C(=N\O)c1c(Br)n(C2O[C@H](CO)[C@@H](O)C2O)c2cc(Cl)c(Cl)cc12 (single isomer, unassigned)
70	COC(=N)c1c(Cl)n(C2O[C@H](CO)[C@@H](O)C2O)c2cc(Cl)c(Cl)cc12 (single isomer, unassigned)
70	N/C(=N\O)c1c(Cl)n(C2O[C@H](CO)[C@@H](O)C2O)c2cc(Cl)c(Cl)cc12 (single isomer, unassigned)
30	CC(=O)N/N=C/c1c(Cl)n(C2O[C@H](CO)[C@@H](O)C2O)c2cc(Cl)c(Cl)cc12 (single isomer, unassigned)
15	CN(C)/N=C/c1c(Cl)n(C2O[C@H](CO)[C@@H](O)C2O)c2cc(Cl)c(Cl)cc12 (single isomer, unassigned)

Compound	IC50 [µM]
OC[C@H]1O[C@@H](n2c(Cl)nc3cc(Cl)c(Cl)cc32)C(O)[C@@H]1O (single isomer, unassigned)	102
O=Cc1c(Cl)n(C2O[C@H](CO)[C@@H](O)C2O)c2cc(Cl)c(Cl)cc12 (single isomer, unassigned)	40
Nc1nc2c(ncn2COC(CO)CO)c(=O)[nH]1 [GANCICLOVIR]	3.5

tested on: HFF; assay: Cytotoxicity produced in stationary HFF cells was determined by microscopic inspection of uninfected cells; assay type: functional, cell-based; conditions: Homo sapiens
Method in brief: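 Stationary HFF cells in MEM with 10% fetal bovine serum, in plaque-assay plates. Visual cytotoxicity scored microscopically in duplicate wells on cells not affected by virus, at the time of HCMV plaque enumeration (after 7–10 days at 37 °C). IC50 from linear portion of regression of % inhibition against log10 drug concentration.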

Compound	IC50 [µM]
NC(=O)N/N=C/c1c(Cl)n(C2O[C@H](CO)[C@@H](O)[C@H]2O)c2cc(Cl)c(Cl)cc12 (some centres not stated)	100
COC(=O)N/N=C/c1c(Cl)n(C2O[C@H](CO)[C@@H](O)[C@H]2O)c2cc(Cl)c(Cl)cc12 (some centres not stated)	32
N/C(S)=N/N=C/c1c(Cl)n(C2O[C@H](CO)[C@@H](O)[C@H]2O)c2cc(Cl)c(Cl)cc12 (some centres not stated)	100
OC[C@H]1OC(n2c(Cl)c(/C=N/O)c3cc(Cl)c(Cl)cc32)C(O)[C@@H]1O (single isomer, unassigned)	20
CO/N=C/c1c(Cl)n(C2O[C@H](CO)[C@@H](O)C2O)c2cc(Cl)c(Cl)cc12 (single isomer, unassigned)	32
NC(=O)c1c(Cl)n(C2O[C@H](CO)[C@@H](O)C2O)c2cc(Cl)c(Cl)cc12 (single isomer, unassigned)	45
N/C(=N\O)c1c(Br)n(C2O[C@H](CO)[C@@H](O)C2O)c2cc(Cl)c(Cl)cc12 (single isomer, unassigned)	> 100
COC(=N)c1c(Cl)n(C2O[C@H](CO)[C@@H](O)C2O)c2cc(Cl)c(Cl)cc12 (single isomer, unassigned)	100
N/C(=N\O)c1c(Cl)n(C2O[C@H](CO)[C@@H](O)C2O)c2cc(Cl)c(Cl)cc12 (single isomer, unassigned)	100
CC(=O)N/N=C/c1c(Cl)n(C2O[C@H](CO)[C@@H](O)C2O)c2cc(Cl)c(Cl)cc12 (single isomer, unassigned)	32
CN(C)/N=C/c1c(Cl)n(C2O[C@H](CO)[C@@H](O)C2O)c2cc(Cl)c(Cl)cc12 (single isomer, unassigned)	32
Nc1nc2c(ncn2COC(CO)CO)c(=O)[nH]1 [GANCICLOVIR]	> 100

tested on: not listed separately; assay: Cytotoxicity against KB cells was determined by crystal violet staining and spectrophotometric quantitation of dye eluted from stained cells; assay type: functional, cell-based; conditions: Homo sapiens
Method in brief: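 KB cells seeded at 3000–5000 per well, incubated overnight at 37 °C, then compound added in quadruplicate at six to eight concentrations. After 48 h at 37 °C in CO₂ (two population doublings), cells were fixed in 95% ethanol and stained with 0.1% crystal violet. Dye eluted with acidified ethanol, read at 570 nm. IC50 from linear regression of % inhibition vs log10 concentration.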

Compound	IC50 [µM]
NC(=O)N/N=C/c1c(Cl)n(C2O[C@H](CO)[C@@H](O)[C@H]2O)c2cc(Cl)c(Cl)cc12 (some centres not stated)	> 100
COC(=O)N/N=C/c1c(Cl)n(C2O[C@H](CO)[C@@H](O)[C@H]2O)c2cc(Cl)c(Cl)cc12 (some centres not stated)	20
N/C(S)=N/N=C/c1c(Cl)n(C2O[C@H](CO)[C@@H](O)[C@H]2O)c2cc(Cl)c(Cl)cc12 (some centres not stated)	65
OC[C@H]1O[C@@H](n2c(Br)nc3cc(Cl)c(Cl)cc32)C(O)[C@@H]1O (single isomer, unassigned)	> 100
OC[C@H]1O[C@@H](n2c(Cl)nc3cc(Cl)c(Cl)cc32)C(O)[C@@H]1O (single isomer, unassigned)	210
OC[C@H]1OC(n2c(Cl)c(/C=N/O)c3cc(Cl)c(Cl)cc32)C(O)[C@@H]1O (single isomer, unassigned)	25
CO/N=C/c1c(Cl)n(C2O[C@H](CO)[C@@H](O)C2O)c2cc(Cl)c(Cl)cc12 (single isomer, unassigned)	70
N#Cc1c(Cl)n(C2O[C@H](CO)[C@@H](O)C2O)c2cc(Cl)c(Cl)cc12 (single isomer, unassigned)	65
O=Cc1c(Cl)n(C2O[C@H](CO)[C@@H](O)C2O)c2cc(Cl)c(Cl)cc12 (single isomer, unassigned)	45
NC(=O)c1c(Cl)n(C2O[C@H](CO)[C@@H](O)C2O)c2cc(Cl)c(Cl)cc12 (single isomer, unassigned)	45
N/C(=N\O)c1c(Br)n(C2O[C@H](CO)[C@@H](O)C2O)c2cc(Cl)c(Cl)cc12 (single isomer, unassigned)	35
COC(=N)c1c(Cl)n(C2O[C@H](CO)[C@@H](O)C2O)c2cc(Cl)c(Cl)cc12 (single isomer, unassigned)	50
N/C(=N\O)c1c(Cl)n(C2O[C@H](CO)[C@@H](O)C2O)c2cc(Cl)c(Cl)cc12 (single isomer, unassigned)	> 100
CC(=O)N/N=C/c1c(Cl)n(C2O[C@H](CO)[C@@H](O)C2O)c2cc(Cl)c(Cl)cc12 (single isomer, unassigned)	9
CN(C)/N=C/c1c(Cl)n(C2O[C@H](CO)[C@@H](O)C2O)c2cc(Cl)c(Cl)cc12 (single isomer, unassigned)	70
Nc1nc2c(ncn2COC(CO)CO)c(=O)[nH]1 [GANCICLOVIR]	> 100
